Screens as filed in PubChem.
Hits are enriched below; roughly 3% of the tested compounds scored in any of these assays.
MITF TRPM1 HTS: activators of MITF-driven TRPM1 promoter reporter, primary screen, cell-based, SK-MEL-5, luciferase, single point. SK-MEL-5 TRPM1-promoter luciferase, 24 h; % of positive control, neutral wells = 0. activation, % at 12.5 µM. hit rate 0.75% among 300,000;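 active = mean activation of at least 80% with every replicate also reaching 80%; inconclusive = mean reaches 80% but some replicate falls short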;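 also: 0% = neutral control wells and 100% = parthenolide positive control wells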
esBAF inh: Bmi1 luciferase reporter increase in mESCs, primary screen, esBAF inhibitor project, mouse ES cells, Bmi1 luciferase knock-in, single point. 24 h; 100% = twice the neutral-well signal. reporter increase, % at 12.5 µM. hit rate 2% among 350,000. AID 602393, 2012; in the data active = activation above about 40%; inconclusive = no clear call, values can overlap the other calls;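 also: 0% = median of the plate's neutral control wells and 100% = double that signal; a rise in the Bmi1 reporter signal indicates esBAF inhibition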
XiGFP reactiv: activators of inactive X chromosome reactivation, primary screen, imaging, XiGFP fibroblasts, GFP high-content imaging, set 2; XiGFP mouse fibroblasts, % GFP-positive cells imaging, 3 d; cells co-treated with 5-aza-dC sensitizer; scaled so ellipticine positive control = 100%; activation, % at 7.58 µM; hit rate 0.055% among 360,000; AID 743238, 2013;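 active = mean normalized replicate activation at least 10% and every replicate at or above 10%; inconclusive = only one of the two criteria met; inactive = mean below 10% and not all replicates reach 10%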;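 also: 0% = median of on-plate neutral control wells and 100% = ellipticine 6 µM median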
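System: SV40-immortalized XiGFP fibroblast cells, line 68-5-11 / Incubation: 3-day compound exposure, then 15 min fixation at room temperature / Compound: single concentration per compound, delivered by pin transfer / Buffer or medium: DMEM plus 5-aza-dC sensitizer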
CASP6 VEID inh: human caspase-6 inhibitors, primary screen, biochemical, VEID-R110 fluorescence, single point, set 2; P55212; purified caspase-6, Z-VEID-R110 cleavage fluorescence; inhibition, % at 12.5 µM; hit rate 0.53% among 350,000;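 active = mean inhibition across replicates at least about 35%, with every replicate also reaching that limit, limit read from the data; inconclusive = only one of the two criteria met; inactive = neither criterion met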;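 also: 0% = median of neutral control wells and 100% = no fluorescence left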
NSD2 HMT inh: NSD2 histone methyltransferase inhibitors, primary screen, biochemical, AlphaScreen, single concentration, set 2; inhibition, % at 12.5 µM; Histone-lysine N-methyltransferase NSD2 (Homo sapiens), O96028; NSD2 peptide methylation, 120 min; hit rate 0.54% among 310,000; AID 743445, 2014; in the data active = inhibition above about 50%
Wnt act: Wnt/beta-catenin pathway activators, primary screen, cell-based, plate reader, single point; activation, % at 9.35 µM; Wnt/beta-catenin reporter cell assay, activator; hit rate 1.2% among 300,000; in the data active = activation above about 30%, passing the limit was not always enough; inconclusive = no clear call, values can overlap the other calls;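 also: 0% = neutral control wells and 100% = positive control wells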
An asterisk follows results filed as active; ? = inconclusive; . = not tested or not shown.

SMILES	MITF TRPM1 HTS	esBAF inh	XiGFP reactiv	CASP6 VEID inh	NSD2 HMT inh	Wnt act
NC(=O)c1ccc(-c2noc(-c3cccc(Cl)c3)n2)cc1	125.4*	40.0	-0.6	0.0	.	36.4*
O=C(Nc1nc2ccccc2s1)c1ccc(F)cc1	29.4	10.3	-0.2	-2.6	0.0	46.7*
COc1cc2oc3cc(C#Cc4ccc(N)cc4)ccc3c(=O)c2cc1OC	-1.1	-1.7	0.2	-1.8	.	-8.8
c1ccc2sc(SCSc3nc4ccccc4s3)nc2c1	20.2	20.4	1.0	-2.9	-6.1	8.4
C/C(=N\NC(=O)c1ccccc1)c1ccccc1F	47.3	19.7	0.0	-1.9	-3.8	56.8*
Cn1nc(C#N)c(=O)[nH]c1=O	-0.1	1.9	0.4	-4.4	-5.0	-0.5
Nc1cc(C(=O)c2ccccc2)ccc1N1CCOCC1	.	52.0*	.	.	-5.0	?
Cc1ccc(C(=O)Oc2cccc(-n3cnnn3)c2)cc1	111.8*	.	0.0	-0.6	-1.0	5.9
Cc1ccc(-c2nc3ccc(NS(=O)(=O)c4ccccc4)cc3[nH]2)o1	50.1	77.8*	.	5.3	0.1	21.6
CC1CN(C(=S)SCCN2Cc3ccccc3C2=O)CC(C)O1 (centres undefined)	1.2	.	0.0	-0.6	0.4	-1.0
OC(c1ccccc1)c1nc(-c2cc3ccccc3o2)cs1 (centres undefined)	.	47.4*	0.0	3.2	-1.8	-0.9
COc1ccccc1C(=O)Nc1ccc2c(c1)C(=O)N(C)[C@@H]1CC[C@@H](CC(=O)NCCc3ccncc3)O[C@H]1CO2	.	-1.1	0.1	0.0	.	.
O=C(Cc1ccc(Cl)cc1)Nc1cccnc1	.	-1.9	0.4	1.2	-1.8	1.3
C/C=C/c1ccc2c(c1)O[C@@H](CN(C)C(=O)C1CCCCC1)[C@@H](C)CN([C@@H](C)CO)S2(=O)=O	.	-12.9	-1.1	.	.	.
CO[C@@H](CN(C)C(=O)c1cnccn1)[C@@H](C)CN([C@H](C)CO)S(=O)(=O)c1ccc(C)cc1	.	-2.5	-0.1	-0.9	.	.
C[C@H](CO)N1C[C@H](C)[C@@H](CN(C)Cc2cccc(C(F)(F)F)c2)OCc2ccccc2-c2ccccc2C1=O	.	.	-0.2	.	.	.
COCCn1c(SCC(=O)Nc2ccc(NC(C)=O)cc2)nc2ccccc2c1=O	7.9	-2.6	0.3	0.8	10.4	8.6
CC1CCN(C(=O)c2ccc(-c3ccccc3Cl)o2)CC1	109.8*	?	0.2	1.9	0.6	44.4*
Cn1c(CN2CCCC2)nc2cc(NC(=O)c3ccc(Cl)cc3)ccc21	25.8	52.5*	0.0	-5.6	-1.4	1.9
COc1ccc2c3c([nH]c2c1)[C@@H](CO)N(C(=O)CC1CC1)CC31CCN(Cc2cncnc2)CC1	.	.	0.6	.	.	.
CC(=O)N(/N=C1/C(=O)Nc2ccccc21)c1ccccc1	33.4	44.5*	-0.1	3.5	1.1	15.5
COc1ccc(NC(=O)Nc2ccc3c(c2)C(=O)N([C@@H](C)CO)C[C@H](C)[C@H](CN(C)C)OCCCC[C@H](C)O3)cc1	.	1.0	0.0	-0.8	.	.
COc1ccc(NC(=O)c2onc(C)c2Cl)cc1OC	15.9	3.0	-0.1	0.1	.	3.6
CO[C@@H]1CN(C)C(=O)c2cc(NC(=O)c3ccccc3)ccc2OC[C@@H](C)N(C)C[C@@H]1C	.	-2.8	-0.2	-3.3	.	.
CCOC(=O)c1sc(=NC(=O)c2cccc(Br)c2)n(C)c1C	73.3	70.7*	-0.1	0.9	-1.4	1.8
SMILES	MITF TRPM1 HTS	esBAF inh	XiGFP reactiv	CASP6 VEID inh	NSD2 HMT inh	Wnt act
CCCNC(=O)N1C[C@@H](O)COC[C@H]2O[C@@H](CC(=O)N3CCC(Cc4ccccc4)CC3)CC[C@@H]21	.	4.2	-0.1	-0.4	.	.
S=C(N/N=C/c1cccs1)NC1CC2CCC1C2 (centres undefined)	.	.	0.3	-0.5	-0.6	34.0*
CC(C)C(C(=O)O)N1C(=O)/C(=C/C=C/c2ccco2)SC1=S (centres undefined)	-10.3	.	.	.	.	.
COc1cccc(-c2ccc3c(c2)[C@H]2[C@H](CCN2C(=O)NC2CCCCC2)[C@@H](CO)N3C)c1	.	.	0.3	0.5	.	.
COc1ccc(NC(=O)c2onc(C)c2Cl)cc1	46.8	45.9*	-0.1	-1.0	.	23.1
CC1CCN(S(=O)(=O)c2ccc3c(c2)C(Cl)(Cl)C(=O)N3)CC1	.	-12.0	2.2	69.1*	40.9	-0.9
O=C(N=Nc1c(O)[nH]c2ccc(Br)cc12)c1ccccc1-n1cccc1	-16.0	10.3	.	0.6	14.3	-6.9
O=C(O)c1ccc2c3c(cccc13)C(=O)N(c1ccccc1)C2=O	-13.3	2.3	0.1	50.3*	31.1	0.7
O=C1CC(c2ccc3c(c2)OCCO3)Oc2ccc([N+](=O)[O-])cc21 (centres undefined)	12.0	13.9	-0.1	-0.5	.	-2.2
Nn1c(SCc2ccccc2)nnc1-c1ccccn1	.	43.3*	.	.	3.0	.
CN(C)c1cccc(C(=O)NCC(c2ccco2)N(C)C)c1 (centres undefined)	28.9	40.3*	-0.1	-9.6	3.4	9.8
Cc1ccc(C)n1-c1cccc(NC(=O)c2ccccc2)c1	-11.0	.	0.0	.	-2.0	.
CN(C)c1ccc(C(=O)/C=C/c2cccnc2)cc1	2.1	63.0*	0.1	.	0.3	-0.9
Cc1nc(SCc2ccccc2)nc2c1CCC2	93.4*	99.8*	0.0	0.9	-4.2	16.5
O=C(NC(=S)NCC1CCCO1)c1ccc(Cl)cc1 (centres undefined)	87.7*	.	-0.1	-1.0	-0.5	1.9
C[C@@H]1CN(C)C(=O)Cc2cc(NS(C)(=O)=O)ccc2O[C@@H]1CN(C)S(C)(=O)=O	.	.	0.5	.	.	.
CCCOC(=O)c1ccc(NC(=O)C2CCCO2)cc1 (centres undefined)	.	50.2*	.	.	2.8	.
COc1ccc(C[C@](C)(N)C(=O)O)cc1OC	2.9	7.8	0.0	-0.8	.	1.4
Cc1noc(C)c1NC(=O)NCC[C@H]1CC[C@@H](NC(=O)Nc2cccc(F)c2)[C@H](CO)O1	.	-2.6	0.3	-16.7	.	.
COc1ccccc1Nc1nc(-c2cccnc2)cs1	65.0	44.1*	0.2	2.9	5.3	13.8
COc1ccc2c3c(n(C)c2c1)[C@H](CO)N(C)CC31CCN(C(=O)C2CCC2)CC1	.	.	0.0	.	.	.
O=C(COC(=O)c1ccccc1Cl)NC1CCCCCC1	56.0	69.4*	0.0	3.4	-1.4	-3.7
O=C(Nc1ccc(Cl)cc1)c1csc([C@@H]2C[C@H](O)[C@@H](CO)O2)n1	.	13.6	0.8	0.6	-7.3	6.4
COc1ccc(NC(=O)CSc2nccn2C)c([N+](=O)[O-])c1	17.9	.	0.2	0.8	-2.9	-0.5
CCCn1c(NC(=S)Nc2ccccc2)nc2ccccc21	16.0	10.6	0.3	.	-1.0	.
